Experimental data: ChEMBL document CHEMBL1122307, “Mitomycin C and porfiromycin analogues with substituted ethylamines at position 7” (J Med Chem, 1983)
Values joined by “and” are separate entries in the source; they are usually repeats but may differ in a detail not shown here. Equal entries are not always repeated.

How the values were obtained:
[1] = Partition coefficient (logP); type: physicochemical; details: octanol/water
P388 [2] = experiment: Leukopenia % change in WBC at optimal dose on 3rd day.; type: functional, Mus musculus
P388 [3] = experiment: Maximum % T/C against P-388 murine leukemia cells in mice.; type: functional, Mus musculus
In short: (§1)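 P-388 ascites leukemia, 10⁶ cells implanted ip in female CDF₁ mice. Six mice per dose, with 10 saline-injected controls. A six-mouse mitomycin C group was run at each dose in the same experiment. % T/C = median survival time treated/control × 100 at the optimal dose. MED is the lowest dose giving T/C ≥ 125.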

P388 [4] = experiment: Maximum % T/C with mitomycin C against P-388 murine leukemia cells in mice.; type: functional, Mus musculus; in short: as §1
P388 [5] = experiment: Optimal dose required for antitumor activity against P-388 murine leukemia cells in mice.; type: functional, Mus musculus; in short: as §1
P388 [6] = experiment: Minimum effective dose required for antitumor activity against P-388 murine leukemia cells; type: functional; details: Mus musculus, read-out: MED; in short: as §1
[7] = Therapeutic ratio as optimal dose/minimal effective dose; type: ADME; details: mouse, p388; read-out: TR
L1210 [8] = experiment: Maximum % T/C against L-1210 leukemia cells in mice.; type: functional, Mus musculus
In short: (§2)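 L-1210 leukemia in mice, run by the standard NCI protocol with one dose on day 1. % T/C is based on survival. Repeated assays are reported as both values.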

L1210 [9] = experiment: Minimum effective dose required for antitumor activity against L-1210 leukemia cells in mice.; type: functional; details: Mus musculus, read-out: MED; in short: as §2
L1210 [10] = experiment: Optimal dose required for antitumor activity L-1210 leukemia cells in mice.; type: functional, Mus musculus; in short: as §2
B16 [11] = experiment: (§3) Median survival time (% T/C) after ip administration in B-16 melanoma in mice (dose mg/kg/day); type: functional, Mus musculus
In short: (§4)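 B-16 melanoma in mice, run by the standard NCI protocol. Drug given ip on days 1, 4 and 7, ten mice per dose. Read-outs were median survival time as % T/C of controls and average body-weight change in g.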

B16 [12] = experiment: as §3; type: functional, Mus musculus; in short: as §4; remark: listed apart in the source
B16 [13] = experiment: (§5) Average weight change after ip administration in B-16 melanoma in mice (dose mg/kg/day); type: functional, Mus musculus; in short: as §4
B16 [14] = experiment: as §5; type: functional, Mus musculus; in short: as §4; remark: listed apart in the source
B16 [15] = experiment: Average weight change after ip administration of in B-16 melanoma in mice (dose mg/kg/day); type: functional, Mus musculus; in short: as §4
B16 [16] = experiment: Average weight change after ip administration inB-16 melanoma in mice (dose mg/kg/day); type: functional, Mus musculus
In short: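 Mice bearing B-16 melanoma were tested under the standard NCI protocol at Arthur D. Little. Compound was injected ip on days 1, 4 and 7, with ten mice per dose. Average body-weight change is reported in g. Alongside it, median survival time was given as % T/C and cures as tumor-free survivors on day 45.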

B16 [17] = experiment: as §3; type: functional; in short: as §4
B16 [18] = experiment: as §3; type: functional; in short: as §4; remark: listed apart in the source
B16 [19] = experiment: Tumor free survivors on 45th day after ip administration in B-16 melanoma in mice (dose mg/kg/day); 0
B16 [20] = experiment: Tumor free survivors on 45th day after ip administration of in B-16 melanoma in mice (dose mg/kg/day); 0

| Structure (SMILES) | logP [1] | Change in WBC (P388 [2]) [%] | T/C (P388 [3]) [%] | T/C (P388 [4]) [%] | Dose (P388 [5]) [mg/kg] | minimal effective dose (P388 [6]) [mg/kg] | selectivity ratio [7] | T/C (L1210 [8]) [%] | minimal effective dose (L1210 [9]) [mg/kg] | Dose (L1210 [10]) [mg/kg] | T/C (B16 [11]) [%] | T/C (B16 [12]) | Average weight change (B16 [13]) | Average weight change (B16 [14]) [g] | Average weight change (B16 [15]) [g] | Average weight change (B16 [16]) [g] | T/C (B16 [17]) [%] | T/C (B16 [18]) | Cures (B16 [19]) | Cures (B16 [20]) |
| --- | --- | --- | --- | --- | --- | --- | --- | --- | --- | --- | --- | --- | --- | --- | --- | --- | --- | --- | --- | --- |
| COC12[C@@H]3N[C@@H]3CN1C1=C(C(=O)/C(=N/CCO)C(C)=C1O)[C@@H]2COC(N)=O (stereo not given in full) | -0.81 | -38 | 228 | 228 | 25.6 | 1.6 | 16 | – | – | – | – | – | – | – | – | – | – | – | – | – |
| COC(C/N=C1/C(=O)C2=C(C(O)=C1C)N1C[C@H]3N[C@H]3C1(OC)[C@H]2COC(N)=O)OC (stereo not given in full) | – | -44 | 200 | 224 | 6.4 | 0.8 | 8 | 151 | 6 | 24 | – | – | – | – | – | – | – | – | – | – |
| CCN1CCCC1C/N=C1/C(=O)C2=C(C(O)=C1C)N1C[C@H]3N[C@H]3C1(OC)[C@H]2COC(N)=O (stereo not given in full) | – | -29 | 217 | 211 | 12.8 | 0.8 | 16 | – | – | – | – | – | – | – | – | – | – | – | – | – |
| COC12[C@@H]3N[C@@H]3CN1C1=C(C(=O)/C(=N/CCN3CCCC3)C(C)=C1O)[C@@H]2COC(N)=O (stereo not given in full) | – | -64 | 194 | 211 | 12.8 | 0.4 | 32 | 125 | 5 | 5 | – | – | – | – | – | – | – | – | – | – |
| COC12[C@@H](COC(N)=O)C3=C(C(=O)C(C)=C(NCCCl)C3=O)N1C[C@@H]1[C@H]2N1C (stereo not given in full) | – | – | – | >300 | 51.2 | – | 8 | – | – | – | – | – | – | – | – | – | – | – | – | – |
| COC12[C@@H]3N[C@@H]3CN1C1=C(C(=O)/C(=N/CCS)C(C)=C1O)[C@@H]2COC(N)=O (stereo not given in full) | 0.63 | -35 | 313 | 181 | 12.8 | 0.2 | 64 | 168 | 1.6 | 9.6 | 190 | 218% | -0.5 g | -0.5 | – | – | – | – | – | – |
| CC/N=C1/C(=O)C2=C(C(O)=C1C)N1C[C@H]3N[C@H]3C1(OC)[C@H]2COC(N)=O (stereo not given in full) | 0.35 | – | 250 | 322 | 12.8 | 0.8 | 32 | – | – | – | – | – | – | – | – | – | – | – | – | – |
| COC12[C@@H]3N[C@@H]3CN1C1=C(C(=O)C(NCCN(C)C)=C(C)C1=O)[C@@H]2COC(N)=O (stereo not given in full) | – | – | 233 | 161 | 12.8 | 0.4 | 32 | 136 | 6 | 12 | – | – | – | – | – | – | – | – | – | – |
| COCC/N=C1/C(=O)C2=C(C(O)=C1C)N1C[C@H]3N[C@H]3C1(OC)[C@H]2COC(N)=O (stereo not given in full) | -0.12 | -57 | 205 | 268 | 12.8 | 0.8 | 16 | 143 | 6 | 12 | – | 190% | -0.4 g | -1.7 | -2 | – | – | – | – | – |
| COC12[C@@H](COC(N)=O)C3=C(C(O)=C(C)/C(=N\CCS)C3=O)N1C[C@@H]1[C@H]2N1C (stereo not given in full) | – | – | 179 | 268 | 25.6 | 3.2 | 8 | 129 | 12 | 48 | – | – | – | – | – | – | – | – | – | – |
| COC12[C@@H]3N[C@@H]3CN1C1=C(C(=O)C(NCCC#N)=C(C)C1=O)[C@@H]2COC(N)=O (stereo not given in full) | -0.49 | -40 | 232 | 268 | 6.4 | 0.4 | 16 | 130 | 3 | 12 | – | – | – | – | – | – | – | – | – | – |
| COC12[C@@H]3N[C@@H]3CN1C1=C(C(=O)C(NCCc3ccc(O)c(O)c3)=C(C)C1=O)[C@@H]2COC(N)=O (stereo not given in full) | – | – | 139 | 233 | 12.8 | 12.8 | 1 | – | – | – | – | – | – | – | – | – | – | – | – | – |
| CCSCC/N=C1/C(=O)C2=C(C(O)=C1C)N1C[C@H]3N[C@H]3C1(OC)[C@H]2COC(N)=O (stereo not given in full) | 1.66 | – | 205 | 268 | 12.8 | 1.6 | 8 | 141 | 12 | 24 | – | 190% and 175% and 144% | -1.2 g and -0.8 g | – | -1.7 | – | – | – | – | – |
| COC12[C@@H]3N[C@@H]3CN1C1=C(C(=O)/C(=N/CCN3CCOCC3)C(C)=C1O)[C@@H]2COC(N)=O (stereo not given in full) | – | – | 150 | 211 | 25.6 | 6.4 | 4 | 132 | 48 | 96 | – | – | – | – | – | – | – | – | – | – |
| COC12[C@@H]3N[C@@H]3CN1C1=C(C(=O)/C(=N/CCF)C(C)=C1O)[C@@H]2COC(N)=O (stereo not given in full) | 0.18 | – | >316 | 268 | 6.4 | 0.4 | 16 | – | – | – | – | – | – | – | – | – | – | – | – | – |
| COC12[C@@H]3N[C@@H]3CN1C1=C(C(=O)C(NCCc3ccccc3)=C(C)C1=O)[C@@H]2COC(N)=O (stereo not given in full) | 2.48 | – | – | 194 | 25.6 | – | 16 | – | – | – | – | – | – | – | – | – | – | – | – | – |
| CCSCC/N=C1/C(=O)C2=C(C(O)=C1C)N1C[C@@H]3[C@@H](N3C)C1(OC)[C@H]2COC(N)=O (stereo not given in full) | – | – | 200 | 322 | 25 | 6.4 | 4 | 143 | 24 | 48 | – | – | – | – | – | – | – | – | – | – |
| COC12[C@@H]3N[C@@H]3CN1C1=C(C(=O)/C(=N/CCN)C(C)=C1O)[C@@H]2COC(N)=O (stereo not given in full) | -0.84 | – | 178 | 156 | 3.3 | 0.4 | 8 | – | – | – | – | – | – | – | – | – | – | – | – | – |
| COC12[C@@H]3N[C@@H]3CN1C1=C(C(=O)C(N[C@@H]3CC3c3ccccc3)=C(C)C1=O)[C@@H]2COC(N)=O (stereo not given in full) | – | – | 200 | 233 | 25.6 | 1.6 | 16 | – | – | – | – | – | – | – | – | – | – | – | – | – |
| COC12[C@@H]3N[C@@H]3CN1C1=C(C(=O)/C(=N/CCc3ccc(O)cc3)C(C)=C1O)[C@@H]2COC(N)=O (stereo not given in full) | – | – | 218 | 288 | 25.6 | 1.6 | 16 | 125 | 12 | 48 | – | – | – | – | – | – | – | – | – | – |
| COC12[C@@H]3N[C@@H]3CN1C1=C(C(=O)C(NCCCl)=C(C)C1=O)[C@@H]2COC(N)=O (stereo not given in full) | 0.74 | -7 | – | 245 | 12.8 | – | 8 | – | – | – | – | – | – | – | – | – | – | – | – | – |
| CO[C@@]12[C@H](COC(N)=O)C3=C(C(=O)C(C)=C(N)C3=O)N1C[C@@H]1N[C@@H]12 [MITOMYCIN] | – | -42 | 161 | – | 3.2 | – | 16 | 124 | 3 | 3 | – | – | -1.1 g | – | -2.2 | -0.7 | 190 | 160% and 127% | 0 | 0 |
